Bioassay records: PubChem, several laboratories
Most compounds without a hit are left out; they make up all but 4.1% or so of the library.
hERG rescue = hERG rescue from dofetilide block, primary screen, cell-based, CHO-hERG, FluxOR thallium flux, dofetilide IC70; Voltage-gated inwardly rectifying potassium channel KCNH2 (Homo sapiens), Q12809; dofetilide IC70 present; activation (rescue from dofetilide block), less the hit threshold, % at 10 µM; hit rate 0.51% among 310,000;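 active = activation above the mean of controls blocked by dofetilide plus 5 SD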;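 note: thallium influx through hERG after potassium depolarization seen as dye fluorescence rise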
KCC2 mod = KCC2 cotransporter modulators, thallium flux, primary screen, cell-based, HEK293 KCC2, FluoZin-2 fluorescence, MLSMR. B-score of Tl+ flux slope (higher = more flux/activation; lower = inhibition) at 10 µM. KCC2 cells, thallium flux FluoZin-2 fluorescence. Solute carrier family 12 member 5 (Homo sapiens), Q9H2X9. hit rate 2.2% among 190,000;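 active = thallium flux slope and its plate-corrected score both differing from the plate sample mean at a set confidence after two filtering rounds, in either direction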;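 note: slope of fluorescence scaled to starting intensity during 10 to 20 s after thallium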
KCNK3 inh = human KCNK3 channel inhibitors, primary screen, CHO cells, FluxOR thallium flux, B-score | Potassium channel subfamily K member 3 (Homo sapiens), O14649 | FluxOR fluorescence; stronger effect = lower value | B-score at 10 µM | hit rate 0.84% among 340,000;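 active = B-score under library mean minus 4 SD, starting fluorescence ratio at most library mean plus 5 SD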;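 note: more negative B-score means stronger inhibition of thallium flux through KCNK3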
KCNQ1 block = inhibitors of human KCNQ1 channel, primary screen, cell-based, thallium flux, high-throughput. B-score at 10 µM. hit rate 1.3% among 310,000. CHO-K1 KCNQ1, FluxOR thallium flux fluorescence; stronger effect = higher value;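 active = compounds whose thallium flux B-score, printed positive for inhibition, exceeds three library SD while starting fluorescence stays within three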;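 note: channel opened by potassium depolarization with thallium stimulus after 20 min compound exposure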
KCNK9 block = KCNK9 potassium channel inhibitors, primary screen, HEK293 cells, thallium flux; B-score at 10 µM; hit rate 1.2% among 310,000; Potassium channel subfamily K member 9 (Homo sapiens), Q9NPC2; FluxOR thallium flux fluorescence; stronger effect = lower value; AID 488922, 2010;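 active = ratio B-score over 3 SD below the library mean, with starting fluorescence within 5 SD of its mean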;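 note: negative B-score means less thallium flux so channel inhibition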
Target sequence (Q9NPC2 whole entry, looked up): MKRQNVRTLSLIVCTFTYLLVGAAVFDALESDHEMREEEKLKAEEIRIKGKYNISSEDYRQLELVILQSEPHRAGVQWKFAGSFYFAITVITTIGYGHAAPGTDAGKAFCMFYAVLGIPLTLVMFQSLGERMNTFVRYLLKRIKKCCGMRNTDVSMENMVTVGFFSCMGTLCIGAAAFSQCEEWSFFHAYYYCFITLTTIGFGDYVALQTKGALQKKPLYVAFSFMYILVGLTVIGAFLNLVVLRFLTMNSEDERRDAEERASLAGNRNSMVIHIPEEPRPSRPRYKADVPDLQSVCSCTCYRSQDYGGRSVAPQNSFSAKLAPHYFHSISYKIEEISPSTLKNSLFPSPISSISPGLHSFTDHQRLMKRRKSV
KCNQ1 pot = potentiators or activators of KCNQ1 channel, primary screen, cell-based, thallium flux, high-throughput. Potassium voltage-gated channel subfamily KQT member 1 (Homo sapiens), P51787. CHO-K1 KCNQ1, thallium flux FluxOR fluorescence; stronger effect = higher value. B-score at 10 µM. hit rate 0.35% among 310,000. AID 2648, 2010;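 active = fluorescence ratio B-score, a plate-corrected score, at least three library SD, with initial intensity B-score within 5 SD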
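assay system = KCNQ1-transfected CHO-K1 cells | medium = assay buffer with matched DMSO | probe or stimulus = depolarizing K+/Tl+ stimulus, K2SO4 and Tl2SO4 each 12.5 mM in 5x stock | dosing = single dose | incubation = dye 90 min, compound 20 min, room temperature | detection = kinetic FluxOR fluorescence, 10 s baseline plus 110 s post-stimulus | evaluation = ratio B score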
KCNK3 confirm = retest of human KCNK3 channel inhibitors, confirmation, CHO cells, FluxOR thallium flux, triplicate; shares compounds with KCNK3 inh; FluxOR fluorescence; 0% buffer, 100% carvedilol maximal block; ratio percent of control, % at 10 µM; hit rate 99% among 2,400; AID 651638, 2012;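 active = ratio percent of control, averaged over triplicates, above buffer control mean plus 5 SD, cut at about 64% in these data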;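 note: ratio is the fluorescence rise from min to max over baseline after thallium stimulus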
KCNK3 noninduced = thallium flux inhibition in non-induced cells, primary screen, counter-screen for KCNK3 inhibitor project, cell-based, non-induced KCNK3 line, FluxOR thallium, triplicate; shares compounds with KCNK3 inh; hit rate 40% among 2,400; thallium flux ratio (lower = more inhibition) at 10 µM; non-induced KCNK3 parental cells; stronger effect = lower value;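 active = thallium flux ratio, averaged over three wells, more than 5 SD below the buffer control mean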;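 note: host cells are CHO cells without KCNK3 induction; ratio is peak minus trough fluorescence over baseline then normalized to buffer controls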
* marks the source's active call; other numbers are inactive results; i = inactive; . = no result shown.

SMILES	hERG rescue	KCC2 mod	KCNK3 inh	KCNQ1 block	KCNK9 block	KCNQ1 pot	KCNK3 confirm	KCNK3 noninduced
COc1ccc(C(=O)NC(=S)N(C)C2CCCCC2)cc1	-4	.	i	i	i	i	.	.
CN(CCOc1ccc(Cl)cc1)CC(=O)Nc1ccc(OC(F)(F)F)cc1	-4	.	-9.1*	i	i	i	108*	0.15*
Oc1ccc(Br)cc1-c1nc2cnccn2c1NC1CCCC1	-21	1.1	-8.8*	i	i	i	131*	i
CCC(C)(C)n1nnnc1C(c1cc(OC)ccc1OC)N1CCN(Cc2ccccc2)CC1 (stereo not drawn)	-4	-1.1	-11*	i	-7.6*	i	107*	i
COc1cc(-c2n[nH]c(=S)n2C(C)c2ccccc2)cc(OC)c1OC (stereo not drawn)	-6	.	i	i	i	i	.	.
CN1CCN(CCCNC(=O)c2ccc(/C=C3/Sc4ccccc4N(Cc4cccc(Cl)c4)C3=O)cc2)CC1	-20	0.6	-9.4*	11*	-7.1*	i	118*	i
COc1ccccc1C(=O)Nc1cccc(NC(=O)c2ccccc2OC)n1	-8	.	-11*	i	i	i	113*	i
O=C(NC1CCCC1)C(c1ccncc1)N(Cc1ccccc1)C(=O)c1ccc(-c2ccccc2)[nH]1 (stereo not drawn)	-10	-2.1	i	i	i	i	.	.
Cc1cccc(C(=O)N[C@H](C(=O)NCCc2ccc(Cl)cc2)C(C)C)c1	-1	.	i	i	i	i	.	.
CC(SC(=S)N(C)Cc1cccs1)C(=O)O (stereo not drawn)	-12	0.34	i	i	i	i	.	.
Cc1ccc[n+](CC(=O)Nc2ccc(N(C)C)cc2)c1	-7	.	i	i	i	i	.	.
CCCCNC(=O)c1cc2nc3c(c(C(F)(F)F)n2n1)CCc1ccccc1-3	-1	-0.13	i	i	i	i	.	.
Cc1[nH]nc(SCC(=O)N2CCCCCC2)c1[N+](=O)[O-]	-7	-0.0065	i	i	i	i	.	.
COc1ccccc1N1CCN(C(=O)c2cccc(S(=O)(=O)Nc3ccccc3F)c2)CC1	.	.	i	.	.	.	.	.
CN(C(=O)C1CCC(=O)N(Cc2cccc(F)c2)C1)C1CCCCC1 (stereo not drawn)	-7	.	i	i	i	i	.	.
CCOC(=O)c1c(NC(=O)c2cccs2)sc(C)c1CC	-1	.	-9.8*	i	-7.5*	i	119*	i
O=C(Nc1cccc(NC(=O)c2ccccc2)n1)c1ccccc1	-5	.	-10*	i	i	i	97*	i
O=C(CN1C(=O)NC2(CCCCCC2)C1=O)c1ccc(F)cc1	-15	.	i	i	i	i	.	.
CCCCNc1nc(-c2ccccc2)cc(C(F)(F)F)c1C(N)=O	-1	-0.85	i	i	i	i	.	.
COC(=O)C1CCN(c2nc3ccccc3nc2C(C#N)C(=O)OCC(C)C)CC1 (stereo not drawn)	-7	.	i	i	-6.8*	i	117*	0.15*
CC(C)(C)n1ncc(Oc2ccc(Oc3cnn(C(C)(C)C)c(=O)c3Cl)cc2)c(Cl)c1=O	.	0.14	.	.	.	.	.	.
CCCCn1nnc(NC(=O)C(c2ccccc2)c2ccccc2)n1	-22	0.93	i	i	i	i	.	.
C=CCn1c(SCC(=O)c2cccs2)nc2sc(C)c(C)c2c1=O	-3	-1.7	-9.5*	i	i	i	115*	0.15*
CCOC(=O)c1ccc(S(=O)(=O)N2CCN(C3CC(=O)N(c4ccc(OC)cc4)C3=O)CC2)cc1 (stereo not drawn)	.	.	i	.	.	.	.	.
Cc1ccc(C2=NN(CC(=O)NCCN(CC(C)C)CC(C)C)C(=O)CC2)cc1	-7	.	i	i	i	i	.	.
SMILES	hERG rescue	KCC2 mod	KCNK3 inh	KCNQ1 block	KCNK9 block	KCNQ1 pot	KCNK3 confirm	KCNK3 noninduced
CC(C)n1c(SCC(=O)N2c3ccccc3Sc3ccccc32)nc2c1c(=O)n(C)c(=O)n2C	-8	.	-11*	i	i	i	98*	i
O=C(O)c1cc(S(=O)(=O)N2CCN(S(=O)(=O)c3ccc4ccccc4c3)CC2)ccc1Br	.	.	i	.	.	.	.	.
O=C(O)c1cc(S(=O)(=O)NC23CC4CC(CC(C4)C2)C3)ccc1Cl	-2	.	i	i	i	i	.	.
CCOc1ccc(C2C(C#N)=C(N)Oc3cc(O)ccc32)cc1OCC (stereo not drawn)	-6	.	-9.3*	i	i	i	99*	i
CCCC[C@H]1COCCS(=O)(=O)N1Cc1ccc(C)cc1	0	.	i	i	i	i	.	.
CCC1CCCCN1S(=O)(=O)c1ccc(NC(=O)c2ccncc2)cc1 (stereo not drawn)	-6	.	-10*	i	i	i	121*	i
COc1ccc(CCNC(=O)c2ccccc2OCc2c(C)noc2C)cc1	.	.	i	.	.	.	.	.
COc1ccc2c(c1)C(c1cccs1)=NNC(c1ccncc1)=N2	-9	0.086	-8.8*	i	i	i	66*	i
Cc1ccc(-c2ccc(CCC(=O)O)n2NC(N)=S)cc1	-1	0.53	i	i	i	i	.	.
CN(C(=O)Nc1ccc(Cl)cc1Cl)C1CCCC1	-22	.	-9.1*	i	i	i	76*	i
COc1ccc(Sc2ccc(NC(=O)c3ccccc3Cl)cc2C#N)cc1	-7	.	-12*	i	i	i	106*	0.15*
COc1ccc(C2CC(=O)Oc3cc(C)c(Cl)cc32)cc1 (stereo not drawn)	.	.	i	.	.	.	.	.
COc1ccccc1C(c1nnnn1CCc1ccccc1)N1CCCCCC1 (stereo not drawn)	-12	-2.3	-8.8*	i	i	i	96*	i
CC(C)N1C(=O)C(=O)N(CC(=O)N(C)c2ccccc2)C1=O	.	.	i	.	.	.	.	.
O=C1CC(c2ccc(O)c(O)c2)Oc2c1ccc(O)c2O (stereo not drawn)	.	0.28	i	.	.	.	.	.
